Active and inactive are the calls of the source. No cut-off for these calls is given here.
Key:
[1] = biological target: T1, Toll-like receptor 7 (Homo sapiens) (UniProt Q9NYK1); assay: Activation of TLR7 in human AD293 cells assessed as IkappaB-alpha degradation at 10 uM preincubated with NAC followed by compound addition and measured after 30 mins by Western blot analysis; assay type: cell-based
T1 sequence (whole entry): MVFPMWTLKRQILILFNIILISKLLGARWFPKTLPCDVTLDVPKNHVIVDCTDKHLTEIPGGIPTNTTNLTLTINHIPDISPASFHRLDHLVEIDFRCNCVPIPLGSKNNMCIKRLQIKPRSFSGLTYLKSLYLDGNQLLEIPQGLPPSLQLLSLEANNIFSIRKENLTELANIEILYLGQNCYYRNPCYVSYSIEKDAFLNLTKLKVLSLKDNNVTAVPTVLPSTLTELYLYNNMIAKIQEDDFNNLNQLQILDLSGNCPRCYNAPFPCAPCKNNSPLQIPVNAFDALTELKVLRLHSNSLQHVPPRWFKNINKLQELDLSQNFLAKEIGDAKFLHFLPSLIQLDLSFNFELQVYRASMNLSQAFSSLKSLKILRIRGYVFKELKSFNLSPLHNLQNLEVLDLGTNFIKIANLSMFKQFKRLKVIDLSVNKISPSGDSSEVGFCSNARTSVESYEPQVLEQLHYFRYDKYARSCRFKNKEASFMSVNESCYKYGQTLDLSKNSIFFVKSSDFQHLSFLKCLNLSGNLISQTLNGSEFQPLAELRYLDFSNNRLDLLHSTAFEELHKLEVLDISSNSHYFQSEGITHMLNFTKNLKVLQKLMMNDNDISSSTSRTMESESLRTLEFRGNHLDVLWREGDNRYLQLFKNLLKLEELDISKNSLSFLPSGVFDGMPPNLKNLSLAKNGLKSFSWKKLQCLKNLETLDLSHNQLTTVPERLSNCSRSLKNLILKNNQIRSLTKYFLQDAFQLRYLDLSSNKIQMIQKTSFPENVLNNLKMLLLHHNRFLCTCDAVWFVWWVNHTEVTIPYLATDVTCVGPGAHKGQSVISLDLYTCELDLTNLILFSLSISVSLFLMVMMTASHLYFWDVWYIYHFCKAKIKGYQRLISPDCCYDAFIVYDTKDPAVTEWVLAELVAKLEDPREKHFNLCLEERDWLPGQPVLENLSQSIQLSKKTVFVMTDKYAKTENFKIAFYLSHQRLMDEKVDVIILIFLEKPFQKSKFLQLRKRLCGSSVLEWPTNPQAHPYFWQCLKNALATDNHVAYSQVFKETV
Outline: (§1)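 Stable TLR7-expressing AD293 line made by TLR7 plasmid transfection and hygromycin B selection (250 μg/mL, 10 days). Cells pretreated with N-acetyl-cysteine, then given 10 μM compound, with or without 30 min 650 nm red-light irradiation. Lysates run on 10% SDS-PAGE and blotted to PVDF. Total IκB probed (1:1000) with GAPDH loading control, ECL detection. Means of three experiments.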

[2] = Induction of superoxide anion radical assessed as DMPO-O2 radical adduct formation under dark condition measured after 10 mins by ESR spectra analysis; assay type: functional
Outline: (§2)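 ESR spectra recorded with DMPO as spin trap to detect superoxide and/or hydroxyl radical adducts, before and after 10 min irradiation of compound.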

[3] = Photophysical property of the compound assessed as fluorescence quantum yield; assay type: physicochemical
AD293 = assay: Cytotoxicity against human AD293 cells assessed as cell viability at 0.1 to 10 uM incubated for 24 hrs by MTT assay; assay type: toxicity, cell-based; conditions: ad293, 24 h, dose 0.1-10 µM
Outline: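 AD293 cells seeded at 4 × 10^4 cells/well in DMEM with 10% FBS. Next day, compound (100 nM, 1 μM, 10 μM) or vehicle added in serum-free DMEM for 24 h, no irradiation. MTT (5 mg/mL reagent) added for 3 h at 37 °C, formazan dissolved in DMSO, absorbance read at 590 nm. Triplicate wells, four independent experiments.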

[4] = Induction of hydroxyl radical assessed as DMPO-OH radical adduct formation under light irradiation measured after 10 mins by ESR spectra analysis; assay type: functional; outline: as §2
[5] = Drug uptake in human AD293 cells assessed as increase in red fluorescence at 10 uM measured after 40 mins by fluorescence imaging based analysis; assay type: ADME, cell-based; conditions: ad293, 40 min
[6] = biological target: T1, Toll-like receptor 7 (Homo sapiens); assay: Activation of TLR7 in human AD293 cells assessed as IkappaB-alpha degradation at 10 uM preincubated with NAC followed by compound addition and measured after 30 mins under 650nm red light irradiation by Western blot analysis; assay type: cell-based; conditions: filed as activator; outline: as §1
[7] = Induction of superoxide anion radical assessed as DMPO-O2 radical adduct formation under light irradiation measured after 10 mins by ESR spectra analysis; assay type: functional; outline: as §2
[8] = Photosensitizing ability of the compound assessed as singlet oxygen quantum yield under 600nm monochromatic light irradiation by DPBF based assay relative to control; assay type: functional
Outline: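 Singlet oxygen generation followed by the decrease in DPBF absorbance under irradiation. DPBF (20–25 μm) used at 5–10-fold excess over compound (2.5–5 μm).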

[9] = Dark toxicity in human HaCaT cells assessed as cell viability at 10 uM under dark condition and measured after 72 hrs by CCK-8 method relative to control; assay type: cell-based; conditions: read-out: Activity
Outline: (§3)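 A549, HaCaT and HeLa cells seeded at 2 × 10^3 cells/well in phenol red-free DMEM with 10% FBS. After 24 h, medium replaced with 1% DMSO containing 10 μM compound. After 90 min, one plate kept dark and one exposed to 530 or 650 nm LED (30 mW) for 15 min. Plates incubated 72 h, then CCK-8 read at 450 nm. Viability taken relative to dark control. Triplicates (HaCaT six).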

[10] = Dark toxicity in human A549 cells assessed as cell viability at 10 uM under dark condition and measured after 72 hrs by CCK-8 method relative to control; assay type: cell-based; conditions: read-out: Activity; outline: as §3
[11] = Photorelease activity of the compound in aqueous solution at 30 uM under dark condition by 1H NMR spectroscopy analysis; assay type: ADME; conditions: buffer
[12] = Thermal stability of compound in DMSO-d6 at 37.5 degree C measured after 1 day by 1H NMR spectroscopy analysis relative to control; assay type: physicochemical; conditions: 24 h
Outline: (§4)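 Compound in DMSO-d6 followed by 1H NMR. Degradation taken from the intensity of three signals (one resiquimod, one BODIPY, and the linkage NH), each relative to the DMSO-d6 internal standard, and the three averaged.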

[13] = Thermal stability of compound in DMSO-d6 at 37.5 degree C measured after 3 days by 1H NMR spectroscopy analysis relative to control; assay type: physicochemical; conditions: 72 h; time 3 day; outline: as §4
[14] = Photorelease activity of the compound in DMSO-d6 measured within 90 mins under 660nm 400mW LED light by 1H NMR spectroscopy analysis relative to control; assay type: ADME; conditions: 1.5 h

CCOCc1nc2c(NC(=O)OCC3=C4C(C)=CC(/C=C/c5ccc(OCCOCCOCCOC)cc5)=[N+]4[B-](C)(C)n4c(/C=C/c5ccc(OCCOCCOCCOC)cc5)cc(C)c43)nc3ccccc3c2n1CC(C)(C)O
Activity [1]: inactive | Activity [2]: inactive | Activity [3]: 0.411 | Activity (AD293): Non-toxic | Activity [4]: inactive | Drug uptake [5]: Active | Activity [6]: Active | Activity [7]: inactive | Activity [8]: 1.2% | viability at 72 h, 10 µM [9]: 2% | viability at 72 h, 10 µM [10]: 2% | Activity [11]: Not_active | Activity [12]: 7% | Activity [13]: 15% | Activity [14]: ~ 90%
